Key:
[1] = target: T1, Amine oxidase [flavin-containing] B (Homo sapiens, UniProt P27338); experiment: Inhibition of recombinant human MAOB expressed in baculovirus infected in BTI cells using benzylamine as substrate preincubated with enzyme for 30 mins followed by substrate addition and measured every 2.5 mins for 30 mins by Amplex-Red oxidation assay
T1 sequence (P27338 whole entry): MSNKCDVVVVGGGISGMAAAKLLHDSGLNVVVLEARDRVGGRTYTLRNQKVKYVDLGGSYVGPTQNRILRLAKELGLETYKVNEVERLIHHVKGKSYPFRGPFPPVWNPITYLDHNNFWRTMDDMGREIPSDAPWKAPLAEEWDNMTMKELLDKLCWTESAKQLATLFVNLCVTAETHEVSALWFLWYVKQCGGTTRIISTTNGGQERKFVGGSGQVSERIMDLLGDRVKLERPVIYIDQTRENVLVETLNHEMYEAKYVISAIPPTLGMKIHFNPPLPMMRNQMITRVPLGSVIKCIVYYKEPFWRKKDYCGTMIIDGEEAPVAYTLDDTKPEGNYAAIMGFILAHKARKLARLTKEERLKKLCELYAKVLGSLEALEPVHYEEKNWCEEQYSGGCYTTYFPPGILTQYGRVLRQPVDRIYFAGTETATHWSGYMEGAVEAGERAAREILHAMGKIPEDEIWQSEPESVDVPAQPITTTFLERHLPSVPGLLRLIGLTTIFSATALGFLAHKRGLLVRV

[2] = target: T2, Amine oxidase [copper-containing] 3 (Homo sapiens, UniProt Q16853); experiment: Inhibition of recombinant human SSAO using benzylamine as substrate preincubated with enzyme for 30 mins followed by substrate addition and measured every 2.5 mins for 30 mins by Amplex-Red oxidation assay
T2 sequence (Q16853 whole entry): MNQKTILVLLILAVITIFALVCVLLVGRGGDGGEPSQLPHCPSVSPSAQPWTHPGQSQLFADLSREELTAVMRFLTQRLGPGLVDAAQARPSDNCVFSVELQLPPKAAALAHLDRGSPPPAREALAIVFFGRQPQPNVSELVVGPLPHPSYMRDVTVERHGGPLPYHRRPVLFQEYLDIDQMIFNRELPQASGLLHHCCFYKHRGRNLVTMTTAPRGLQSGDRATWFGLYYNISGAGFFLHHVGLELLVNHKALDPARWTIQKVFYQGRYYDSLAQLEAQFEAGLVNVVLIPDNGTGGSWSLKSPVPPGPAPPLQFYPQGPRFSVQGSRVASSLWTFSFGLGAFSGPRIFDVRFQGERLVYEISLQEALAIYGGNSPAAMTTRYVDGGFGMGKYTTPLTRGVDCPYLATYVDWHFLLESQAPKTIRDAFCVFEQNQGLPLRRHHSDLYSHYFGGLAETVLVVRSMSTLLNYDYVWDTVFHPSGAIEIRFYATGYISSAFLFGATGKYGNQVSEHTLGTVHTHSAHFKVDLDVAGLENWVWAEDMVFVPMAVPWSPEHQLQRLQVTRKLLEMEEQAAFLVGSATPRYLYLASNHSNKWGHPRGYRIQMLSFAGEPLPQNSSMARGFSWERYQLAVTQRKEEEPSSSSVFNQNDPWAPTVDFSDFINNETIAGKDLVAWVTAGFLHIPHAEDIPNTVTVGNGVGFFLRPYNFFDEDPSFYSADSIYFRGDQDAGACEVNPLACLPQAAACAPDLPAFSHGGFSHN

[3] = target: T3, Amine oxidase [flavin-containing] A (Homo sapiens, UniProt P21397); experiment: Inhibition of recombinant human MAOA expressed in baculovirus infected in BTI cells using tyramine as substrate preincubated with enzyme for 30 mins followed by substrate addition and measured every 2.5 mins for 30 mins by Amplex-Red oxidation assay
T3 sequence (P21397 whole entry): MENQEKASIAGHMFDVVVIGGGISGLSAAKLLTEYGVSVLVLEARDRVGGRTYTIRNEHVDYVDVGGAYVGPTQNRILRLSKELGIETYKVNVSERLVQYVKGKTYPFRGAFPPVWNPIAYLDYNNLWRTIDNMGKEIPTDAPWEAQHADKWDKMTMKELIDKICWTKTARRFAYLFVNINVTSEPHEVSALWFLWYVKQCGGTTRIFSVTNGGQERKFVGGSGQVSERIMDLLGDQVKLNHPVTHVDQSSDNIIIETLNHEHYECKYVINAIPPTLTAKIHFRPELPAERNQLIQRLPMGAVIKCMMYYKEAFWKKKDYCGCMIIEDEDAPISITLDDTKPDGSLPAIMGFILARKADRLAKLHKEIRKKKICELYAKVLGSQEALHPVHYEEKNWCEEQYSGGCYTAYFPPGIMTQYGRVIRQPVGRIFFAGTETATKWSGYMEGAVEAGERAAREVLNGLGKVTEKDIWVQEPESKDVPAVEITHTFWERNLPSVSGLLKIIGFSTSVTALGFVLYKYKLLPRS

Mus musculus = experiment: Effect on plasma AST level in CCl4-induced BALB/c mouse model of liver fibrosis at 15 mg/kg, po administered once daily for 6 weeks; type: ADME, organism-based; details: in vivo, 1008 h
Outline: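 CCl4 liver fibrosis in female BALB/c mice: CCl4 i.p. (1 mL/kg 25% in olive oil) twice weekly for 6 weeks, sacrifice 48 h after final injection. Oral once-daily dosing weeks 1-6 or weeks 4-6; imatinib 50 mg/kg daily weeks 1-6. ALT and AST measured in plasma.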

Protein-lysine 6-oxidase = target: T4, Protein-lysine 6-oxidase (Homo sapiens, UniProt P28300); experiment: Inhibition of LOX in human IMR90 cells using putrescine as substrate preincubated with enzyme for 30 mins followed by substrate addition and measured every 2.5 mins for 30 mins by Amplex-Red oxidation assay; type: cell-based
T4 sequence (P28300 whole entry): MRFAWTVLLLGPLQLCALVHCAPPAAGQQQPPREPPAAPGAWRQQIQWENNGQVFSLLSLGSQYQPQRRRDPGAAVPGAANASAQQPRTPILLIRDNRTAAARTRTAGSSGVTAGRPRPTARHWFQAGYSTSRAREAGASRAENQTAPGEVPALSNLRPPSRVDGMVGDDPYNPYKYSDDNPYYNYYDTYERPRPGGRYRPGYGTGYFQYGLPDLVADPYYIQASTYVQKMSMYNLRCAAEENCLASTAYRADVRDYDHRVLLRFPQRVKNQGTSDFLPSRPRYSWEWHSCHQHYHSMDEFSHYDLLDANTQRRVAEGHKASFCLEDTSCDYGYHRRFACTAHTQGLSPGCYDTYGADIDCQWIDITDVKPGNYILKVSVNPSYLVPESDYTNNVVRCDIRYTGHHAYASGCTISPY
Outline: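 IMR90 fibroblasts grown in MEM/10% FBS to 80% confluence, then 48-72 h in phenol-red-free 0.1% FBS medium. Conditioned medium concentrated 40-fold (10 kDa). LOX and LOXL2 separated on a 50 kDa filter in 6 M urea/borate, then diluted back to 1.2 M urea. Preincubated 30 min at 37 °C with compound; Amplex Red/HRP/putrescine readout every 2.5 min over 30 min.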

[4] = Protein binding in human plasma; type: ADME, cell-free; details: read-out: PPB (converted)
[5] = Stability in dog plasma assessed as half life

Q: Which IC50 ([1]; read-out: pIC50 (converted)) does the source give for `Cc1c(-c2cccc(S(=O)(=O)N(C)C)c2)c2ccccc2n1C/C(F)=C/CN.Cl` here?
A: The IC50 was > 31.6 µM.

Q: And the IC50 ([2]; read-out: pIC50 (converted))?
A: Its IC50 is 7.94 µM.

Q: What about the IC50 ([3]; read-out: pIC50 (converted)) of the same molecule?
A: The IC50 was > 31.6 µM.

Q: For `CCOC(=O)c1ccc2c(c1)c(-c1cccc(S(=O)(=O)N(C)C)c1)c(C)n2C/C(F)=C/CN.Cl`, which Activity (Mus musculus) is on record?
A: The Activity was “Non-Toxic”.

Q: Which IC50 ([1]; read-out: IC50) does the source give for `Cc1c(-c2cccc(S(=O)(=O)N(C)C)c2)c2cc(C(=O)O)ccc2n1C/C(F)=C/CN.Cl` here?
A: The IC50 was > 30 µM.

Q: And the IC50 (Protein-lysine 6-oxidase)?
A: The IC50 was 1.26 µM.

Q: What about the IC50 ([2]; read-out: IC50) of the same molecule?
A: The IC50 was > 30 µM.

Q: What about the fraction unbound [4] of the same molecule?
A: The fraction unbound was 0.08.

Q: What about the half-life [5] of the same molecule?
A: Its half-life is > 2 h.

Q: What about the IC50 ([3]; read-out: IC50) of the same molecule?
A: Its IC50 is > 30 µM.

Reference: ChEMBL document CHEMBL4321820, “Identification and Optimization of Mechanism-Based Fluoroallylamine Inhibitors of Lysyl Oxidase-like 2/3” (J Med Chem, 2019)
